Assay outcomes from PubChem BioAssay.
The list is not random: actives were taken first. Their share in the collection is about 27%.
CYP2C9 act = human CYP2C9 activators, primary screen, biochemical, luminescence; recombinant CYP2C9, luciferin-H conversion; hits give high values; factor 1 = untreated enzyme, 0 = blocked; activation factor at 5 µM; 1.4% of 96,000 active;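 active = activation factor of 2 or more for CYP2C9 at a 5 µM dose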
Target sequence (P11712 whole entry, looked up): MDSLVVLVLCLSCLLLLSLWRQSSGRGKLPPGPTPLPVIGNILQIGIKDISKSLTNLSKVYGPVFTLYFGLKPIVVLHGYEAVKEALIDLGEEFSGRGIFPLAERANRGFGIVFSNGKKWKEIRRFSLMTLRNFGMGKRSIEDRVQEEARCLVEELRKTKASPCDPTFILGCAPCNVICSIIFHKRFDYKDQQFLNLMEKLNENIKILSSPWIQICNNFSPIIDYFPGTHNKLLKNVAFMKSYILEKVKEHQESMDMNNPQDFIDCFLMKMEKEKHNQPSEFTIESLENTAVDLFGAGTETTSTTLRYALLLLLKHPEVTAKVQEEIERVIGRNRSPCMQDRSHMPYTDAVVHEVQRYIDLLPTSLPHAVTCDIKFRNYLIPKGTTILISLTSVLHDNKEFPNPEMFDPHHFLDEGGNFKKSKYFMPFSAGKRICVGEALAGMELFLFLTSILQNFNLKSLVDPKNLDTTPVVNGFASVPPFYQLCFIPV
CYP2C9 inh = blockers of cytochrome P450 2C9 activity – biochemical, luminescence, ADME assay, primary screen. P11712. CYP2C9 Supersomes, luciferin-H conversion. inhibition, % at 5 µM. 20% of 96,000 active. AID 777, 2007;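 active = blocking of liver enzyme CYP2C9 beyond about 50% at 5 µM, limit read from the data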
Cav32 inh = Cav3.2 calcium influx blockers – cell-based, Fluo-4 calcium fluorescence, FDSS, MLSMR library, primary screen; Voltage-dependent T-type calcium channel subunit alpha-1H (Homo sapiens), O95180; AID 449739, 2010; Cav3.2-expressing cells; hits give low values; 4% of 100,000 active; B-score at 10 µM;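 active = single-dose well whose peak fluorescence ratio is a statistical outlier from its plate by either plate-standardised score or position-corrected B-score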
CYP2C19 inhib = blockers of cytochrome P450 2C19 activity – biochemical, luminescence, ADME assay, primary screen; CYP2C19 Supersomes, luciferin-H EGE luminescence, 30 min; P33261; 21% of 96,000 active; inhibition, % at 5 µM;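 active = CYP2C19 inhibition above a set limit at 5 µM in the primary screen, cut at about 50% in these data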
CYP2C19 activ = human CYP2C19 activators, primary screen, biochemical, luminescence; Cytochrome P450 2C19 (Homo sapiens), P33261; recombinant CYP2C19, luciferin-H EGE luminescence; hits give high values; 0 = fully inhibited enzyme, 1 = untreated enzyme; activation factor at 5 µM; 96,000 tested, under 10 active;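 active = activation factor of at least 2 at 5 µM in the primary screen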
HIV Rev-RRE inh = HIV-1 Rev-RRE binding inhibitors, primary screen, biochemical, FRET, protein-RNA interaction; inhibition, % at 8 µM; 0.79% of 97,000 active; Rev peptide-RRE RNA binding; P05866;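 active = inhibition above the screen-wide mean plus 3 SD, cut at about 35% in these data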
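Assay system: Rev peptide and RRE RNA, both fluorescently labelled; times: 5 min preincubation and 15 min binding, 25 °C; detection: FRET, ex 480 nm, em 540 and 671 nm; read-out basis: % inhibition from 671/540 nm acceptor-to-donor ratio, scaled between controls; benchmarks: DMSO low control, neomycin B high control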
Of the large screens only hits and unclear results are named; the others gave an inactive call.

Cc1ccc(C(=O)C(C)OC(=O)C2CC(=O)N(C3CCCCC3)C2)cc1 (stereo not given)	none
Fc1ccc2nc3[nH]c4ccccc4c3nc2c1	none (no result: Cav32 inh)
CCn1c(=O)n(CC(=O)N2CCN(c3ccccc3F)CC2)c(=O)c2ccccc21	none (no result: Cav32 inh)
Cc1onc(-c2ccccc2)c1C(=O)Nc1cccc(C#N)c1	CYP2C19 inhib 55.3 (no result: HIV Rev-RRE inh)
CC(C)(C)C1CCC(=NNS(=O)(=O)c2ccc(Br)cc2)CC1 (stereo not given)	none (no result: CYP2C9 act, CYP2C9 inh, CYP2C19 inhib, CYP2C19 activ)
CCOC(=O)c1ccc(OCc2c(C)noc2C)cc1	CYP2C9 inh 79, CYP2C19 inhib 75
N#CC1=C(S)N(c2ccccc2)C(c2cccs2)NC1=O (stereo not given)	none
Cc1cc(C2(c3ccc(O)c(C)c3)C(=O)Nc3ccccc32)ccc1O	none (no result: Cav32 inh)
Cc1nnc(SCC(=O)Nc2ncc(Cc3ccc(F)cc3)s2)n1N	none (no result: Cav32 inh)
O=C(NCCNc1ccc([N+](=O)[O-])cc1)c1ccccc1Br	none
C=CCN1C(=NC(=O)CC)SC2CS(=O)(=O)CC21 (stereo not given)	none
CCCCNC(=O)CC1C(=O)N(Cc2ccccc2)C(C)c2nc3ccccc3n21 (stereo not given)	CYP2C19 inhib 71
O=C1CC(N(C(=O)c2ccco2)c2ccc(F)cc2)C(=O)N1c1ccc(F)cc1 (stereo not given)	none
CC1CC(C)CN(CCOc2ccc(Cl)cc2Cl)C1 (stereo not given)	CYP2C19 inhib 98
N#CC1(c2ccccc2)CCC(=NO)CC1 (stereo not given)	none (no result: Cav32 inh)
c1ccc(N2CCN(Cc3nnnn3C3CCCCC3)CC2)cc1	CYP2C9 inh 87, CYP2C19 inhib 64
CCCNC(=O)C1(CC2CC(c3ccccc3)=NO2)CCN(C(=O)CCCCCBr)CC1 (stereo not given)	none (no result: CYP2C9 act, CYP2C9 inh, CYP2C19 inhib, CYP2C19 activ, HIV Rev-RRE inh)
COc1ccc(C(=O)NCC(c2ccc(F)cc2)N2CCOCC2)cc1S(=O)(=O)N1CCCC1 (stereo not given)	CYP2C19 inhib 92
COc1ccc(C(c2nnnn2Cc2ccccc2)N2CCN(c3nc4ccccc4s3)CC2)cc1OC (stereo not given)	none (no result: CYP2C9 act, CYP2C9 inh, CYP2C19 inhib, CYP2C19 activ)
COc1cc(NC(=O)c2cccs2)ccc1NC(=O)c1ccco1	CYP2C9 inh 73.9
COc1cccc(SCc2noc(C(=O)NCCN(C)C)c2C(=O)NCCN(C)C)c1	none (no result: CYP2C9 act, CYP2C9 inh, CYP2C19 inhib, CYP2C19 activ, HIV Rev-RRE inh)
O=C(CO)N/N=C/c1ccccc1F	none
O=C(C1=C(O)C(=O)N(Cc2ccccc2)C1c1ccncc1)c1ccco1 (stereo not given)	none
CCC(=O)N1CCc2cc(S(=O)(=O)NCCCN(CC)Cc3ccccc3)ccc21	none
Cc1cc(C)nc(SCc2nnc(SCC(=O)Nc3nc(-c4ccccc4)cs3)n2-c2ccccc2)n1	Cav32 inh -8.4
Cc1cccc(CSc2ncnc3nc[nH]c23)c1	CYP2C19 inhib 72 (no result: Cav32 inh, HIV Rev-RRE inh)
O=C(CN1CCN(c2ccccc2)CC1)Nc1cccc(C(F)(F)F)c1	none
O=C(COC(=O)C12CC3CC(CC(C3)C1)C2)NCCc1ccccc1	CYP2C9 inh 85, CYP2C19 inhib 53
Cc1cc(C(=O)OCC(=O)Nc2ccc(S(=O)(=O)N3CCOCC3)cc2)c(C)o1	CYP2C9 inh 72.8
COc1ccc(C(NC(=O)c2ccc(-c3ccccc3)cc2)c2ccccc2)cc1 (stereo not given)	none (no result: Cav32 inh)
CCC(C)(C)n1nnnc1C(c1cc2ccc(OC)cc2[nH]c1=O)N1CCCCC1 (stereo not given)	none
O=C(NCC1c2ccccc2CCN1C(=O)CN1C(=O)c2ccccc2C1=O)C1CCCCC1 (stereo not given)	CYP2C9 inh 72
COc1ccc(C(CNC(=O)c2ccc(S(=O)(=O)N3CCOCC3)cc2)N2CCCCC2)cc1 (stereo not given)	none (no result: CYP2C9 act, CYP2C9 inh, CYP2C19 inhib, CYP2C19 activ)
CCN(CC)S(=O)(=O)c1cc(C(=O)OC)ccc1Cl	CYP2C19 inhib 62
CCCS(=O)(=O)N1CCCC(C(=O)NCCCN2CCN(c3cccc(Cl)c3)CC2)C1 (stereo not given)	none (no result: Cav32 inh)
Cc1occc1-c1nnc(SCC(=O)Nc2nc3ccccc3s2)o1	CYP2C9 inh 75, CYP2C19 inhib 79
Cc1cccc(C(=O)NNC2=C(C(=O)C(F)(F)F)CCC2)c1O	CYP2C9 inh 94, Cav32 inh -8
Cc1cc(=O)oc2c1ccc1oc(/C(=N/O)c3ccccc3)c(C)c12	CYP2C9 inh 60
Nc1nonc1-c1noc(N2CCOCC2)n1	none (no result: CYP2C9 act, CYP2C9 inh, CYP2C19 inhib, CYP2C19 activ)
